Assay outcomes: PubChem, several laboratories
TNAP inh noacc = human TNAP enzyme inhibitors, primary screen, biochemical, luminescent, no phosphate acceptor, uHTS | inhibition, % at 20 µM | 0.26% of 200,000 active | purified TNAP, CDP-star luminescence, 30 min;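 active means tissue-nonspecific alkaline phosphatase inhibition above about 50% at 20 µM in the single-dose screen, limit read from the data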;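 further: 0% = DMSO negative control and 100% = EDTA positive control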
Target sequence (P05186 whole entry, looked up): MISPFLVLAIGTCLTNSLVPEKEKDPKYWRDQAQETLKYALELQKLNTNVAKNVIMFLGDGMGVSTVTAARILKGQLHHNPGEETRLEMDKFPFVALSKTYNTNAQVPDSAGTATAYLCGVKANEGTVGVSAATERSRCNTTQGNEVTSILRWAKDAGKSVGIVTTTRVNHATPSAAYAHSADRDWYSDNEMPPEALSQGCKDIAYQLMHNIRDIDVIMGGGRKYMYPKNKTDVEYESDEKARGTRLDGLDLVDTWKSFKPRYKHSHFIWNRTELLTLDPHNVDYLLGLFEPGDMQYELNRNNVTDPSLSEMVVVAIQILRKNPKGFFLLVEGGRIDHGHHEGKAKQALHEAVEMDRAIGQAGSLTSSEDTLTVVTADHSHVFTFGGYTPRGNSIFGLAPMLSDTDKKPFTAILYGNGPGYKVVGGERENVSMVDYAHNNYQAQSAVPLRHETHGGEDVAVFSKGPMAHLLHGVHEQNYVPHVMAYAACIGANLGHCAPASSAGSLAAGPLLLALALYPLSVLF
TNAP act hi DEA = TNAP activators at high phosphate acceptor level, primary screen, biochemical, luminescence, uHTS; Alkaline phosphatase, tissue-nonspecific isozyme (Homo sapiens), P05186; 200,000 tested, under 10 active; activation factor at 20 µM; purified TNAP, CDP-star luminescence, 1 M DEA, 30 min; active compounds read high; 0 = EDTA background, 1 = DMSO-only activity; AID 1136, 2008;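 active means activation factor at least 2 at 20 µM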
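Control set: EDTA negative control, DMSO positive control / Assay system: human TNAP / Quantity: TNAP 1/800 final / Evaluation: TNAP activation factor scaled between EDTA and DMSO control wells / Measured by: luminescent substrate turnover signal / Compound dosing: one dose, 20 µM / Times: 30 min enzyme reaction at room temperature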
TNAP inh hiacc = human TNAP enzyme inhibitors, primary screen, biochemical, luminescent, high phosphate acceptor level, uHTS; Alkaline phosphatase, tissue-nonspecific isozyme (Homo sapiens), P05186; purified TNAP, CDP-star luminescence, 1 M DEA; inhibition, % at 20 µM; 0.03% of 200,000 active; AID 1135, 2008;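 active means over 50% inhibition of tissue-nonspecific alkaline phosphatase at 20 µM in the single-dose screen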;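 further: plate controls were DMSO wells for no effect and EDTA-quenched wells as full inhibition for full effect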
Calb biofilm kill = clotrimazole potentiators killing C. albicans biofilm, primary screen, 4-compound mixtures; inhibition, % at 7.6 µM; C. albicans biofilm persisters + clotrimazole, fluorescence viability; primary screen in compound mixtures of four per well; AID 1242, 2008; 0.02% of 120,000 active;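 active means inhibition above 30.3% in the primary screen of four-compound pools, then above 30% when the compound was retested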;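 further: compounds exposed to preformed 24 h biofilms for 48 h; 0% = untreated biofilm control and 100% = clotrimazole plus chlorhexidine kill blank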
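Test system: C. albicans CAF4-2 wild-type biofilms; buffer or medium: RPMI/MOPS medium, pH 7.0; schedule: 24 h biofilm formation, then 48 h compound exposure, 37 °C; detection: Alamar Blue fluorescence; measure: percent inhibition of biofilm viability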
An asterisk follows results filed as active. Rows were chosen to be rich in hits. Some 0.28% of all compounds tested hit in one or more screens of this group.

For CCOc1cc(C(c2c(C)[nH][nH]c2=O)c2c(C)[nH][nH]c2=O)ccc1OCc1ccc([N+](=O)[O-])cc1 the results were TNAP inh noacc -53, TNAP act hi DEA 0.9 and TNAP inh hiacc 13.
Screening CCCc1nn(C(=O)c2ccccc2)c2c1C(=O)CC(C)(C)C2 returned TNAP inh noacc 52*, TNAP act hi DEA 1 and TNAP inh hiacc -1.
Screening CCOC(=O)Nc1ccc(C(=O)/C=C/c2ccccc2)cc1 returned Calb biofilm kill 13.
`c1ccc2c(c1)nnn2Cc1nnc2sc(-c3ccncc3)nn12` gave TNAP inh noacc -5, TNAP act hi DEA 1 and TNAP inh hiacc -5.
`NC(=O)c1c(/N=C/c2cccs2)sc2c1CCCC2` gave Calb biofilm kill 18.
For NNC(=O)c1cc(-c2ccco2)[nH]n1 the results were TNAP inh noacc 75*, TNAP act hi DEA 1, TNAP inh hiacc 1 and Calb biofilm kill 6.
For O=C1NC(=Nc2ccccc2)S/C1=C\C=C\c1ccco1 the results were TNAP inh noacc 56*, TNAP act hi DEA 0.9, TNAP inh hiacc 9 and Calb biofilm kill 9.
`Nc1nc(-c2ccc(Cl)cc2)nn1C(=O)c1cccnc1` gave TNAP inh noacc 58*, TNAP act hi DEA 1 and TNAP inh hiacc -2.
For CC(C)(C)NC(=O)NC(=O)CSc1n[nH]c(-c2ccccc2Br)n1 the results were TNAP inh noacc 40, TNAP act hi DEA 1, TNAP inh hiacc -4 and Calb biofilm kill 9.
For CCS(=O)(=O)n1nc(-c2ccc(Cl)cc2)nc1SCc1ccccc1 the results were TNAP inh noacc 62*, TNAP act hi DEA 1, TNAP inh hiacc -3 and Calb biofilm kill 12.
Screening O=C(COC(=O)c1ccc2ccccc2n1)Nc1cccc(S(=O)(=O)NC2=NCCCCC2)c1 returned TNAP inh noacc -51, TNAP act hi DEA 2*, TNAP inh hiacc -97 and Calb biofilm kill 15.
Cc1ccc(-c2cc(C(=O)N/N=C/c3c(C)nn(-c4ccccc4)c3C)n[nH]2)s1 was read as TNAP inh noacc 60*, TNAP act hi DEA 0.9, TNAP inh hiacc 6 and Calb biofilm kill 9.
Cc1cc(NC(=O)COC(=O)c2n[nH]c3ccccc23)no1 was read as TNAP inh noacc 52*, TNAP act hi DEA 1 and TNAP inh hiacc -4.
`CCN(CC)c1ccc(/C=N/NC(=O)c2c(Cl)cnn2C)c(O)c1` gave TNAP inh noacc -43, TNAP act hi DEA 0.9, TNAP inh hiacc 12 and Calb biofilm kill 23.
`O=C(N/N=C/C(Br)=C/c1ccccc1)c1cc(-c2ccco2)[nH]n1` gave TNAP inh noacc -37, TNAP act hi DEA 1.1, TNAP inh hiacc -6 and Calb biofilm kill 10.
For O=C(c1n[nH]c2ccccc12)N1CCCCC1 the results were TNAP inh noacc 82*, TNAP act hi DEA 1, TNAP inh hiacc 0 and Calb biofilm kill 10.
`CC1CCCN(C(=O)COC(=O)c2n[nH]c3ccccc23)C1` (centres undefined) gave TNAP inh noacc 60*, TNAP act hi DEA 1 and TNAP inh hiacc -1.
Screening Clc1ccc(-c2n[nH]c3c2CCC3)cc1Cl returned TNAP inh noacc 4, TNAP act hi DEA 1 and TNAP inh hiacc -1.
Cc1ccc(C)c(S(=O)(=O)N2CCCOC2CNC(=O)C(=O)NCCC2=CCCCC2)c1 (centres undefined) was read as TNAP inh noacc -2, TNAP act hi DEA 1, TNAP inh hiacc -3 and Calb biofilm kill 5.
Screening S=C(NCCc1ccccc1)Nc1cccc2cnccc12 returned TNAP inh noacc 53*, TNAP act hi DEA 1, TNAP inh hiacc 2 and Calb biofilm kill 17.
For COc1cc(/C=C2/C(=O)ON=C2c2ccccc2)ccc1O the results were TNAP inh noacc 52*, TNAP act hi DEA 0.6, TNAP inh hiacc 37 and Calb biofilm kill 9.
Cc1ccc(CSc2nnc([C@@H]3CCCN3C(=O)OC(C)(C)C)o2)cc1 was read as Calb biofilm kill 14.
For COc1ccc(-c2c(C(F)(F)F)nn(C)c2NC(=O)CSCC(=O)O)cc1 the results were Calb biofilm kill 13.
For Cc1ccc(-c2cc(C(=O)N/N=C/c3c(C)nn(-c4ccccc4)c3C)[nH]n2)cc1 the results were TNAP inh noacc 83*, TNAP act hi DEA 1 and TNAP inh hiacc 5.
